Xi reactivation = X-chromosome reactivation activator; activation, % at 7.58 µM; 360,000 compounds, 0.055% hits; XiGFP mouse fibroblasts, % GFP-positive cells imaging, 3 d; cells co-treated with 5-aza-dC sensitizer; scaled so ellipticine positive control = 100%;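 active = mean normalized replicate activation at least 10% and every replicate at or above 10%; inconclusive = only one of the two criteria met; inactive = mean below 10% and not all replicates reach 10%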;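 note: 0% = median of on-plate neutral control wells and 100% = ellipticine 6 µM median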
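Assay system – SV40-immortalized XiGFP fibroblast cells, line 68-5-11 · Buffer or medium – DMEM supplemented with 5-aza-dC as sensitizing agent · Dosing – one concentration, pinned · Benchmarks – positive control ellipticine, 6 µM final · Times – 3 days compound exposure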
esBAF inh = blocks esBAF chromatin remodeling in mouse ES cells; Bmi1-luciferase knock-in reporter, 24 h; 100% = twice the neutral-well signal; reporter increase, % at 12.5 µM; 350,000 compounds, 2% hits; AID 602393; in the data active = activation above about 40%; inconclusive = no clear call, values can overlap the other calls;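 note: 0% = median of the plate's neutral control wells and 100% = double that signal; a rise in the Bmi1 reporter signal indicates esBAF inhibition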
Vif inh = blocks HIV Vif function. HEK293T cells, Vif self-association by quenched fluorescence, imaging, 24 h. inhibition, % at 7.49 µM. 340,000 compounds, 0.35% hits; in the data active = inhibition above about 50%, passing the limit was not always enough; inconclusive = no clear call, values can overlap the other calls; inactive = below about 31%
MITF TRPM1 HTS = activators of MITF-driven TRPM1 promoter activity in SK-MEL-5 cells | SK-MEL-5 TRPM1-promoter luciferase, 24 h; % of positive control, neutral wells = 0 | activation, % at 12.5 µM | 300,000 compounds, 0.75% hits | AID 588334;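 active = mean activation of at least 80% with every replicate also reaching 80%; inconclusive = mean reaches 80% but some replicate falls short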;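 note: 0% = neutral control wells and 100% = parthenolide positive control wells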
Wnt bcat act = Wnt/beta-catenin pathway activation; Wnt/beta-catenin reporter cell assay, activator, plate reader; activation, % at 9.35 µM; 300,000 compounds, 1.2% hits; AID 743398; in the data active = activation above about 30%, passing the limit was not always enough; inconclusive = no clear call, values can overlap the other calls;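 note: 0% = neutral control wells and 100% = positive control wells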
* hit, by the source's call; ? = inconclusive; nt = no result shown. Rows were chosen to be rich in hits. Some 2.6% of all compounds tested hit in one or more screens of this group.

SMILES	Xi reactivation	esBAF inh	Vif inh	MITF TRPM1 HTS	Wnt bcat act
Cc1ccccc1NC(=S)N(Cc1cccs1)C1CCCC1	0.0	1.7	51.3*	11.4	-0.5
O=C(Nc1ccccc1N1CCOCC1)c1ccc2ccccc2c1	0.0	55.1*	-8.5	-12.6	5.5
C[C@H]1CN([C@@H](C)CO)C(=O)Cc2cc(NS(=O)(=O)c3ccccc3)ccc2O[C@@H]1CN(C)S(=O)(=O)c1ccc(F)cc1	0.4	-0.7	nt	nt	nt
CC(C)(O)[C@H]1Cc2cc3ccc(=O)oc3cc2O1	0.0	-0.2	7.5	97.7*	11.0
COC(=O)c1ccc(/C=N/Nc2nc(-c3ccc(C)cc3)cs2)cc1	nt	-5.1	-1.4	0.4	nt
c1ccc(CNc2nc3ccccc3[nH]2)cc1	nt	15.1	10.0	83.3*	19.9
COCCCn1c(=O)/c(=C\c2ccc(OC(F)F)c(OC)c2)s/c1=C(/C#N)C(N)=O	0.0	nt	10.6	15.5	10.2
COc1ccc(S(=O)(=O)Nc2ccc3c(c2)C(=O)N([C@@H](C)CO)C[C@@H](C)[C@@H](CN(C)S(=O)(=O)c2c(C)noc2C)OCCCC[C@@H](C)O3)cc1	-0.1	-2.6	nt	nt	nt
CN(c1nc(-c2ccccc2)cs1)C1CCS(=O)(=O)C1 (configuration not stated)	nt	74.6*	-0.3	44.6	6.7
CCC(C)(C)c1nnc(NC(=O)c2ccc([N+](=O)[O-])cc2)s1	nt	47.6*	nt	66.9	4.2
CC(C)C(c1nnnn1Cc1ccc2c(c1)OCO2)N1CCN(C)CC1 (configuration not stated)	nt	-3.0	65.9*	nt	-0.8
Cc1ccn2cc(-c3ccc4c(c3)NC(=O)CO4)nc2c1	0.5	nt	16.8	103.5*	16.1
COc1ccc(NC(=O)N(C)C[C@@H]2Oc3c(NC(=O)c4ccncc4)cccc3C(=O)N([C@@H](C)CO)C[C@H]2C)cc1	-0.6	2.6	nt	nt	nt
COc1ccc(/C=C/C(=O)Nc2ccccc2C(=O)N2CCCC2)cc1	nt	56.5*	-16.1	nt	nt
O=C(NC(=S)Nc1cnc2ccccc2c1)c1ccccc1	0.1	nt	-0.8	55.0	52.5*
CC(C)(C)C1CCC(=O)N(CCSc2ccccc2)CC1 (configuration not stated)	0.0	62.4*	nt	96.4*	46.9*
COc1ccc(C2=NN(C(=O)c3ccncc3)C(c3ccccc3O)C2)cc1 (configuration not stated)	0.3	19.6	-3.9	20.9	2.3
O=C(c1cccc(F)c1)N1CCCC(C(=O)N2CCN(c3ccccc3)CC2)C1 (configuration not stated)	0.3	nt	-4.5	-12.9	1.0
COc1cccc(C=O)c1OCCCOc1cccc2cccnc12	0.2	?	-3.1	nt	4.8
COc1ccc(CN(C)C[C@H]2Oc3ccc(NC(=O)Nc4ccccc4)cc3C(=O)N([C@H](C)CO)C[C@@H]2C)cc1	-0.1	-6.6	nt	nt	nt
COc1cccc(OC)c1C(=O)Nc1ccc2c3c(cccc13)CC2	nt	4.1	5.4	23.3	nt
O=C(C[C@H]1C=C[C@@H](NC(=O)Nc2ccccc2F)[C@H](CO)O1)NCc1ccc(F)cc1	-0.3	-4.1	nt	nt	nt
COC(=O)C(Cc1ccc(OC(=O)c2ccccc2Cl)cc1)N1Cc2ccccc2C1=O (configuration not stated)	nt	44.4*	-2.7	48.1	nt
O=C(c1ccccc1)N1CC[C@@H]2[C@H]1c1cc(C#CC3CCCCC3)ccc1N[C@@H]2CO	0.0	nt	nt	nt	nt
C[C@@H]1CN([C@H](C)CO)C(=O)Cc2cc(NC(=O)Nc3cccc4ccccc34)ccc2O[C@@H]1CN(C)Cc1ccc2c(c1)OCO2	-1.1	-3.0	nt	nt	nt
SMILES	Xi reactivation	esBAF inh	Vif inh	MITF TRPM1 HTS	Wnt bcat act
CC(C)NC(=O)Nc1ccc2c(c1)CC(=O)N([C@H](C)CO)C[C@H](C)[C@H](CN(C)S(=O)(=O)c1cccs1)O2	-0.1	-14.8	nt	nt	nt
C[C@@H]1CN([C@H](C)CO)C(=O)c2cccc(NC(=O)Nc3ccc4c(c3)OCO4)c2O[C@H]1CN(C)CC1CCCCC1	-1.2	nt	nt	nt	nt
Cc1cccc(C)c1NC(=O)c1c[nH]c2ccccc12	0.0	49.1*	-5.8	77.4	23.0
C[C@@H]1CN([C@H](C)CO)C(=O)c2cc(NC(=O)CCN3CCOCC3)ccc2O[C@H]1CN(C)S(=O)(=O)c1cccs1	-0.9	2.5	nt	nt	nt
O=C(c1ccccc1F)N1CC2(C1)[C@@H](c1ccccc1)[C@@H](CO)N2CC1CCCC1	0.3	nt	nt	nt	nt
CC1CCCC(C)N1C(=O)c1cc(-c2ccc(Cl)c(Cl)c2)on1 (configuration not stated)	nt	79.7*	-12.2	97.1*	nt
O=C(Nc1ccc2c(c1)Cc1ccccc1-2)c1cccnc1	0.1	64.4*	-3.9	?	14.9
Cc1ccc(F)cc1NC(=O)CCc1c(C)nn(-c2ccc(N3CCCCC3)nn2)c1C	0.0	65.0*	?	48.0	8.3
O=C(Nc1ccccc1)Nc1nnc(-c2ccccc2)s1	0.0	50.5*	-1.2	nt	32.9*
CC(C)(C)S(=O)N1Cc2cc(C(=O)O)nc(-c3cccc(C#CCC4CCCC4)c3)c2[C@H]1CCO (some centres not stated)	0.0	nt	nt	nt	nt
Cc1ccc(SCC(=O)Nc2ccc(N3CCN(C)CC3)c(F)c2)cc1	nt	30.4	5.3	nt	40.1*
CC(C)NC(=O)N(C)C[C@H]1Oc2ccc(NC(=O)CCC(F)(F)F)cc2C(=O)N([C@@H](C)CO)C[C@H]1C	-1.2	-2.4	nt	nt	nt
O=C(CN1C(=O)c2ccccc2S1(=O)=O)NC1CC2CCC1C2 (configuration not stated)	1.1	-0.7	12.3	9.2	1.6
O=C(COc1ccc(Br)cc1Cl)NC1CCCCC1	0.0	nt	-3.2	88.4*	23.3
CCCN(C)C[C@H]1Oc2cc(-c3ccncc3)ccc2S(=O)(=O)N([C@H](C)CO)C[C@H]1C	0.0	-4.8	nt	nt	nt
C[C@H]1CN([C@@H](C)CO)C(=O)c2cc(C#CC3CC3)cnc2O[C@H]1CN(C)C(=O)Nc1ccc(F)cc1	1.2	-33.1	nt	nt	nt
O=C(CCn1cnc2ccccc21)N/N=C/c1ccc(O)cc1	0.2	-3.3	1.0	7.7	-5.1
O=C(CCc1ccccc1)Nc1ccc(F)cc1F	nt	65.7*	3.9	54.6	13.0
C[C@@H]1CN([C@@H](C)CO)C(=O)c2cc(NC(=O)CCCN(C)C)ccc2O[C@@H](C)CCCCO[C@H]1CN(C)Cc1ccccc1	-0.1	1.0	nt	nt	nt
O=C(N[C@@H]1CC[C@H](CCn2cc(C3(O)CCCC3)nn2)O[C@H]1CO)C1CCCCC1	0.3	2.9	nt	nt	nt
Cn1c(=O)c2c(nc(Oc3ccc(-c4ccccc4)cc3)n2C)n(C)c1=O	nt	47.6*	nt	4.9	-1.0
O=C(NC1CCCCC1)N1CC(=O)N2[C@@H](CO)[C@@H](c3ccc(-c4ccccc4)cc3)[C@@H]2C1	0.1	nt	nt	nt	nt
CCOCC(=O)Nc1nc2ccc(OCC)cc2s1	nt	7.3	2.3	33.4	45.7*
CCOC(=O)c1sc2nc3c(cc2c1N)COC(C)(CC)C3 (configuration not stated)	nt	9.5	-5.8	nt	57.6*
O=C(N[C@@H]1CC[C@@H](CCNS(=O)(=O)c2ccccc2)O[C@@H]1CO)c1cccnc1	-0.4	-9.8	nt	nt	nt
SMILES	Xi reactivation	esBAF inh	Vif inh	MITF TRPM1 HTS	Wnt bcat act
Cc1ccc(-n2nnc(-c3cc4ccccc4nc3Cl)n2)cc1	0.0	45.0*	-2.9	nt	0.5
COc1ccccc1CNc1nc2cc(-c3sccc3C)sc2c(=O)n1C	0.1	65.8*	3.2	nt	37.7*
C[C@@H]1CN([C@@H](C)CO)C(=O)c2cc(NS(=O)(=O)c3ccc(Cl)cc3)ccc2O[C@@H]1CN(C)C(=O)NC1CCCCC1	-1.3	3.6	nt	nt	nt
Clc1cccc2sc(-c3nnc(-c4ccccc4)o3)c(Cl)c12	nt	43.8*	18.9	34.9	nt
O=C(CSc1nnnn1C1CCCC1)c1ccc2c(c1)OCCO2	nt	81.2*	1.7	74.4	?
COCC(=O)N(C)C[C@H]1Oc2cc(-c3ccc(F)cc3)ccc2S(=O)(=O)N([C@H](C)CO)C[C@H]1C	-0.7	12.9	nt	nt	nt
CCOC(=O)c1snc(C(=O)NC2CCCCC2)c1N	nt	59.7*	3.1	84.1*	19.9
CN1CCN(C(=O)C[C@@H]2C[C@H]3c4cc(NC(=O)Nc5ccc(F)cc5)ccc4O[C@H]3[C@H](CO)O2)CC1	0.1	-2.3	nt	nt	nt
